Assay results taken from publication PMC10582670 (Clinical and Translational Science, 2023).
Several values for one entry are separate records, joined by “and”; a condition that tells them apart may be missing. Identical values can stand only once.

What was measured:
[1] = Plasma pharmacokinetics after single and multiple oral doses; format: in vivo, human; conditions: for AUC / concentration at 24 h / Cmax / Tmax / Vd/F / half-life: human, plasma, oral; for AUC: AUC0-τ; for Cmax: C max; for Vd/F: V z/F
Outline: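 Healthy adults received once-daily oral doses of 50 or 100 mg (8 active: 2 placebo) for up to 14 days, in the morning after an overnight fast of at least 8 h. Plasma was sampled after the first dose through 16 h, predose on days 2, 4 and 7, and through 72 h after the day-14 dose. Concentrations were measured by LC-MS/MS (LLOQ 0.0500 ng/mL). Parameters came from noncompartmental analysis: accumulation ratios day 14 versus day 1, CL/F as dose/AUC0-inf. Values given as geometric mean (geometric CV%).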

[2] = Food effect on plasma PK; format: in vivo, human
Outline: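 The same healthy subjects from the 75-mg fasted single-dose cohort, after a washout of at least five half-lives, fasted 8 h, ate a high-fat breakfast within 20 min and received a single oral 75 mg dose or placebo 30 min after breakfast began. Plasma was sampled predose, through 72 h and on day 7. Concentrations were measured by LC-MS/MS (LLOQ 0.0500 ng/mL). Relative bioavailability versus fasted dosing was based on AUC and Cmax.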

[3] = MAD 50 mg q.d., n=5, geometric mean (geometric CV%)
[4] = MAD 100 mg q.d., n=7, geometric mean (geometric CV%)
[5] = 50 mg, MAD 50 mg q.d., Day 1, n=5, geometric mean (geometric CV%)
[6] = 50 mg, MAD 50 mg q.d., Day 14, n=5, geometric mean (geometric CV%)
[7] = 100 mg, MAD 100 mg q.d., Day 1, n=7, geometric mean (geometric CV%)
[8] = 100 mg, MAD 100 mg q.d., Day 14, n=7, geometric mean (geometric CV%)

SMILES: O=C(c1nc2n(n1)[C@H](c1ccccc1)C[C@@H]2F)C1CC1 [GDC‐8264]
- CL/F ([1]; MAD 50 mg q.d., Day 14, n=5, geometric mean (geometric CV%)): 4.96 (14.1) L/h
- ARAUC (accumulation ratio based on AUC0-τ of day 14 versus day 1) [1, 3]: 1.39 (4.8)
- ARCmax (accumulation ratio based on C max of day 14 versus day 1) [1, 3]: 1.37 (18.3)
- CL/F ([1]; MAD 100 mg q.d., Day 14, n=7, geometric mean (geometric CV%)): 4.72 (15.2) L/h
- ARAUC (accumulation ratio based on AUC0-τ of day 14 versus day 1) [1, 4]: 1.31 (17.7)
- ARCmax (accumulation ratio based on C max of day 14 versus day 1) [1, 4]: 1.41 (27.3)
- day on which steady-state trough concentrations were observed ([1]; MAD, daily doses): 4 days
- CL/F ([1]; SAD 5 mg single oral dose, fasted, n=6, geometric mean (geometric CV%)): 4.71 (10.0) L/h
- CL/F ([1]; SAD 25 mg single oral dose, fasted, n=6, geometric mean (geometric CV%)): 5.08 (30.3) L/h
- CL/F ([1]; SAD 75 mg single oral dose, fasted, n=5, geometric mean (geometric CV%)): 5.70 (19.0) L/h
- CL/F ([1]; SAD 75 mg single oral dose, high fat meal, n=5, geometric mean (geometric CV%)): 5.79 (23.2) L/h
- CL/F ([1]; SAD 150 mg single oral dose, fasted, n=5, geometric mean (geometric CV%)): 5.40 (18.4) L/h
- CL/F ([1]; SAD 225 mg single oral dose, fasted, n=6, geometric mean (geometric CV%)): 4.81 (6.7) L/h
- AUC [1, 5]: 7270 ng·h/mL
- AUC [1, 6]: 10100 ng·h/mL
- concentration at 24 h ([1]; 50 mg, C24, MAD 50 mg q.d., Day 1, n=5, geometric mean (geometric CV%)): 151 ng/mL
- Cmax [1, 5]: 610 ng/mL
- Cmax [1, 6]: 836 ng/mL
- Tmax ([1]; 50 mg, T max, MAD 50 mg q.d., Day 1, n=5, median (range)): 3 h
- Tmax ([1]; 50 mg, T max, MAD 50 mg q.d., Day 14, n=5, median (range)): 2.5 h
- Vd/F [1, 6]: 80.3 L
- half-life ([1]; 50 mg, t 1/2, MAD 50 mg q.d., Day 14, n=5, geometric mean (geometric CV%)): 11.2 h
- AUC [1, 7]: 16200 ng·h/mL
- AUC [1, 8]: 21200 ng·h/mL
- concentration at 24 h ([1]; 100 mg, C24, MAD 100 mg q.d., Day 1, n=7, geometric mean (geometric CV%)): 342 ng/mL
- Cmax [1, 7]: 1180 ng/mL
- Cmax [1, 8]: 1660 ng/mL
- Tmax ([1]; 100 mg, T max, MAD 100 mg q.d., Day 1, n=7, median (range)): 3 h
- Tmax ([1]; 100 mg, T max, MAD 100 mg q.d., Day 14, n=7, median (range)): 2.5 h
- Vd/F [1, 8]: 77.4 L
- half-life ([1]; 100 mg, t 1/2, MAD 100 mg q.d., Day 14, n=7, geometric mean (geometric CV%)): 11.4 h
- half-life ([1]; mean half-life, tablet formulation): 11 to 13 h
- half-life ([1]; mean terminal half-life, range of means across single doses): 10 to 13 h
- Tmax ([1]; median T max, SAD 5- and 25-mg doses (suspension formulation)): 1.3 to 1.9 h
- Tmax ([1]; median T max, SAD 75-225-mg doses (tablet formulation)): 3 to 4 h
- Tmax ([1]; median T max, overall, as summarised in the discussion): 2.5 to 4 h
- accumulation ratio [AR] ([1]; multiple dosing q.d. up to 14 days, steady state): ~ 1.4 and 1.3–1.4
- effect of a high-fat meal on the PKs ([2]; 75 mg single dose): no significant effect
- delay of median T max after a high-fat meal ([2]; 75 mg, compared to the fasted state): 1 h
